Our source for the Activity, EC50 and IC50 values is ChEMBL document CHEMBL3286354, “9- and 11-Substituted 4-azapaullones are potent and selective inhibitors of African trypanosoma” (Eur J Med Chem, 2014).

Where only a bound is given, the exact number is not on record here.

For data set [1], the target named is T1, Trypanothione synthetase (Trypanosoma brucei brucei) (UniProt Q86MC2).
T1 sequence (whole entry): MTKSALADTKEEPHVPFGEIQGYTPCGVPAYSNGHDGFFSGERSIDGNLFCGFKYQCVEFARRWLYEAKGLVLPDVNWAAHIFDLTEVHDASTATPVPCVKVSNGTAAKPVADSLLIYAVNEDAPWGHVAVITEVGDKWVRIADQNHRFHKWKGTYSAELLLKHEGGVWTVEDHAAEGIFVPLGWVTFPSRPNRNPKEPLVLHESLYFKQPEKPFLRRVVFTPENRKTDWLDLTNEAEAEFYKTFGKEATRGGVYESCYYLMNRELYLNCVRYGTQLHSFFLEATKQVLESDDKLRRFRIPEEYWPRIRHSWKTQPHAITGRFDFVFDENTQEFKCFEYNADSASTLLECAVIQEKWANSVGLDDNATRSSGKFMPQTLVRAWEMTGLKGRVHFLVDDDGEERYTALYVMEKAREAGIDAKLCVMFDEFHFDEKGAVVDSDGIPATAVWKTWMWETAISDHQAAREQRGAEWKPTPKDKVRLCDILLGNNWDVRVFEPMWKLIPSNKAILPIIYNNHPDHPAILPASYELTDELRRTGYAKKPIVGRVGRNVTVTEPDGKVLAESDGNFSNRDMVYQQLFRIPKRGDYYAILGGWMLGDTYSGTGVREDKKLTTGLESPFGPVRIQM
The experiment in a line: Inhibition of Trypanosoma brucei brucei trypanothione synthetase assessed as residual activity at 30 uM after 15 mins incubation by Biomol Green phosphate release absorbance assay.

For data set [2], the system named is Trypanosoma brucei brucei. Put plainly: Antitrypanosomal activity against Trypanosoma brucei brucei 427 assessed as viability at 5 uM after 24 hrs by Flow cytometry relative to control. Format: functional. Summed up:
(§1)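 Single-concentration primary screen on infective T. b. brucei 427, seeded at 5×10^5 cells/mL in HMI-9/10% FBS, 37 °C, 5% CO2, for 24 h. Live cells were counted by flow cytometry with propidium iodide gating over a fixed 60 s acquisition. % viability is relative to the DMSO proliferation control. Triplicates; error as 2 SD.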
Background: Flow cytometry measures light scatter and fluorescence of single cells or particles in a stream.

Data set [3] is described as follows: Toxicity in mouse macrophages at 12 uM after 24 hrs by xCELLingence assay relative to control. Format: cell-based. Particulars: macrophage. In outline: (§2)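 Mouse bone marrow-derived macrophages were seeded at 7.5×10^4 per well in DMEM with 2 mM L-glutamine and 10% heat-inactivated FCS for 24 h. They were then exposed for 24 h to each compound at its highest soluble concentration. Impedance (cell index) was read every 30 min. % toxicity = 100 − (cell index compound / cell index medium × 100).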

Data set [4] in a line: Toxicity in mouse macrophages at 29 uM after 24 hrs by xCELLingence assay relative to control. Particulars: macrophage. Format: cell-based. Summed up:
as §2

The test system of data set [5] is Trypanosoma brucei brucei. The experiment in a line: Antitrypanosomal activity against Trypanosoma brucei brucei 427 assessed as viability after 24 hrs by Flow cytometry. In kind it is functional, organism-based. The conditions noted are these: Trypanosoma brucei, 427, 24 h. In outline:
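Infective bloodstream T. b. brucei 427 (cell line 449 carrying a redox biosensor) in HMI-9 with 10% FBS at 37 °C, 5% CO2. Cells were seeded at 5×10^5 cells/mL with two-fold serial dilutions from DMSO stocks and incubated 24 h. Viability was by propidium iodide exclusion flow cytometry. EC50 came from a sigmoidal Boltzmann fit or non-linear extrapolation, with error as 2 SD.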

The nature of data set [6]: Toxicity in mouse macrophages at 24 uM after 24 hrs by xCELLingence assay relative to control. Format: cell-based. Particulars: macrophage. Summed up: as §2
Data set [7] in a line: Toxicity in mouse macrophages at 48 uM after 24 hrs by xCELLingence assay relative to control. In kind it is cell-based. Particulars: macrophage. Summed up: as §2
Data set [8] is described as follows: Toxicity in mouse macrophages at 58 uM after 24 hrs by xCELLingence assay relative to control. Particulars: macrophage. In kind it is cell-based. In outline:
as §2

The test system of data set [9] is Trypanosoma brucei brucei. Put plainly: Antitrypanosomal activity against Trypanosoma brucei brucei 427 assessed as viability at 30 uM after 24 hrs by Flow cytometry relative to control. In kind it is functional. In outline: as §1
Data set [10] is described as follows: Toxicity in mouse macrophages at 54 uM after 24 hrs by xCELLingence assay relative to control. The conditions noted are these: macrophage. In kind it is cell-based. Summed up:
as §2

Data set [11] is described as follows: Toxicity in mouse macrophages at 10 uM after 24 hrs by xCELLingence assay relative to control. Format: cell-based. The conditions noted are these: macrophage. In outline: as §2
Data set [12] deals with Dual specificity protein kinase CLK1 (Mus musculus, UniProt P22518). Put plainly: Inhibition of mouse recombinant CLK1. In outline: (§3)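 Radiometric kinase assays in buffer A (10 mM MgCl2, 1 mM EGTA, 1 mM DTT, 25 mM Tris-HCl pH 7.5, heparin) or buffer B, with ATP, 30 min at 30 °C. Products were captured on P81 phosphocellulose, washed in 1% phosphoric acid and scintillation counted. Activity is % of the uninhibited control. Substrates: histone H1 for CDK2/CDK5 (BSA added for CDK5), CDK7/9-Tide for CDK9, RS peptide for DYRK1A/CLK1, GS-1 for GSK-3, CKS peptide for CK1.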

The nature of data set [13]: Toxicity in mouse macrophages at 60 uM after 24 hrs by xCELLingence assay relative to control. In kind it is cell-based. Particulars: macrophage. Summed up:
as §2

In data set [14] the target is Glycogen synthase kinase-3 (Sus scrofa, UniProt B2LUN4+I6LNT8). Put plainly: Inhibition of pig brain GSK-3alpha/beta using GS-1 peptide substrate. In outline: as §3
The target of data set [15] is Cyclin-dependent kinase 2/cyclin E1 (Homo sapiens, UniProt P24941). The experiment in a line: Inhibition of human recombinant CDK2/cyclin E. Format: protein-complex assay. Summed up:
as §3

For data set [16], the target named is Dual specificity tyrosine-phosphorylation-regulated kinase 1A (Homo sapiens, UniProt Q13627). Put plainly: Inhibition of human recombinant DYRK1A. In outline:
as §3

The nature of data set [17]: Inhibition of starfish CDK1/cyclinB using histone H1 substrate.
In data set [18] the target is Cyclin-dependent kinase 5/CDK5 activator 1 (Homo sapiens, UniProt Q00535). Put plainly: Inhibition of human recombinant CDK5/p25. Format: protein-complex assay. Summed up:
as §3

The target of another data set is CDK9/cyclin T1 (Homo sapiens, UniProt P50750). The experiment in a line: Inhibition of human recombinant CDK9/cyclin T. Format: protein-complex assay. Summed up:
as §3

Data set [19] in a line: Inhibition of pig brain CK1 delta/epsilon using CKS peptide substrate. Details: species or system Sus scrofa. In outline: as §3
Data set [20] can be described thus: Toxicity in mouse macrophages at 56 uM after 24 hrs by xCELLingence assay relative to control. In kind it is cell-based. The conditions noted are these: macrophage. In outline: as §2
The nature of data set [21]: Toxicity in mouse macrophages at 5 uM after 24 hrs by xCELLingence assay relative to control. In kind it is cell-based. Particulars: macrophage. Summed up: as §2
Data set [22] is described as follows: Toxicity in mouse macrophages at 59 uM after 24 hrs by xCELLingence assay relative to control. Format: cell-based. Particulars: macrophage. In outline:
as §2

A short description of data set [23]: Toxicity in mouse macrophages at 26 uM after 24 hrs by xCELLingence assay relative to control. In kind it is cell-based. Particulars: macrophage. Summed up: as §2

Dual specificity protein kinase CLK1, sequence (P22518 whole entry): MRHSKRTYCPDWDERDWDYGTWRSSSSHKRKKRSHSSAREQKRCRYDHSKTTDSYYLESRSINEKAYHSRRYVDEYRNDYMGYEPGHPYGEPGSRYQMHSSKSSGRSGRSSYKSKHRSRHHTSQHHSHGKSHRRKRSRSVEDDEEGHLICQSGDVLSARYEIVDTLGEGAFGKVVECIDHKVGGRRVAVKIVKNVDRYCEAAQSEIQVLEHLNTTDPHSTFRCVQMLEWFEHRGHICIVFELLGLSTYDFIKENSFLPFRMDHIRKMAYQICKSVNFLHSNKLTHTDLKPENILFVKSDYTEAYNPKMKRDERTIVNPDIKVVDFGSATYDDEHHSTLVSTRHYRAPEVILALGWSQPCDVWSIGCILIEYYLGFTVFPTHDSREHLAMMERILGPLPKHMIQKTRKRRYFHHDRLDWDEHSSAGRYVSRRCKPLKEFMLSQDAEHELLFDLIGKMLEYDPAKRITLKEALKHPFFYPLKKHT
Cyclin-dependent kinase 5/CDK5 activator 1, sequence (Q00535 whole entry): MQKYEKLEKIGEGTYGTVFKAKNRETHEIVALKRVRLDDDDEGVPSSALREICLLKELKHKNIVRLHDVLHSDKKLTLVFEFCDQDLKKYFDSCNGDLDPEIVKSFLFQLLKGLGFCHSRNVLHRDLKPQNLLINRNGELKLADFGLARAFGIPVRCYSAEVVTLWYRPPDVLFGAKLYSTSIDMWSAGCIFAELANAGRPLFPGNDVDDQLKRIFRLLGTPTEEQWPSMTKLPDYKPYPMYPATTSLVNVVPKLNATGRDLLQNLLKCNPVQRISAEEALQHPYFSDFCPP
Cyclin-dependent kinase 5/CDK5 activator 1, sequence (Q15078 whole entry, further chain): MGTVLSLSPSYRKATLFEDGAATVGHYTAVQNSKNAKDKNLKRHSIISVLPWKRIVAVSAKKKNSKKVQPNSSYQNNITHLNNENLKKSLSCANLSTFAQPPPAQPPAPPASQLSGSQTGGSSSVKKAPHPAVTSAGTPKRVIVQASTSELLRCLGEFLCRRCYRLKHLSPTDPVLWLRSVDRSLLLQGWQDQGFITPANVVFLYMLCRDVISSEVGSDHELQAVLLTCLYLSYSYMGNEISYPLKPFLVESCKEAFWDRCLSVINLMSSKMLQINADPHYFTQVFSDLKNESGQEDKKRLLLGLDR
CDK9/cyclin T1, sequence (O60563 whole entry): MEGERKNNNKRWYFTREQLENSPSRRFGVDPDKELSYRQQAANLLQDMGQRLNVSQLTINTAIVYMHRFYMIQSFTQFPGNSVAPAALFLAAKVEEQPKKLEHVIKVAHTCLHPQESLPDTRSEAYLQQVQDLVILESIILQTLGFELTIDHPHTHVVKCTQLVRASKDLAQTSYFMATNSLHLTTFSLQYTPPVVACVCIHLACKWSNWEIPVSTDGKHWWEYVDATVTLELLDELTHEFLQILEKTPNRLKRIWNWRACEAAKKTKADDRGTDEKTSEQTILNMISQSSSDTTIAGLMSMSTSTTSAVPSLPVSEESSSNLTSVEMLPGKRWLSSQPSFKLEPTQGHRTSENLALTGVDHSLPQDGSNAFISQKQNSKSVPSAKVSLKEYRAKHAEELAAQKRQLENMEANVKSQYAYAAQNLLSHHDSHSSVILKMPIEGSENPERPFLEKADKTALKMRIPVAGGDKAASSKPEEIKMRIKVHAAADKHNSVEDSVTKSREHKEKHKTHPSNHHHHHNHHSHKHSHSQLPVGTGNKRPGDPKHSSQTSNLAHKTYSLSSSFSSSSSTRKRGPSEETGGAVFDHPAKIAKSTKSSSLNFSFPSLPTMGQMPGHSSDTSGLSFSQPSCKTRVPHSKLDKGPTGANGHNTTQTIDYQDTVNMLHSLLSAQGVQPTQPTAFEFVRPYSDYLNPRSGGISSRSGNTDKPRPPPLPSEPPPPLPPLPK
CDK9/cyclin T1, sequence (P50750 whole entry): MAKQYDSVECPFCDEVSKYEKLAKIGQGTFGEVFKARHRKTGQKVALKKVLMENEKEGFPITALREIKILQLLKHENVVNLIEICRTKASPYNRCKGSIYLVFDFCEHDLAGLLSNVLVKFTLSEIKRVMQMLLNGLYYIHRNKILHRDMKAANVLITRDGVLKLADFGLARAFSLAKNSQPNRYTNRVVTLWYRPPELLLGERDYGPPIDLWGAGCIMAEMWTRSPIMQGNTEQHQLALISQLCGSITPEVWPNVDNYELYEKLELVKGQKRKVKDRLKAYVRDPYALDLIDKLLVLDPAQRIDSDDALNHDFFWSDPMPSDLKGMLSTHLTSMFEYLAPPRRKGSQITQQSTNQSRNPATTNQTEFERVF

`O=C1Cc2c([nH]c3c(/C=C/C(=O)c4ccc(Cl)cc4)cccc23)-c2cccnc2N1`: the Activity in data set [1] was 73.2%; in data set [2], 74.6%; in [3], 9.2%.

Regarding `O=C(/C=C/c1ccc2[nH]c3c(c2c1)CC(=O)Nc1ncccc1-3)NCc1ccccc1`, the Activity in data set [1] is 67.5%; in data set [2], 12.1%; in data set [4], below 0%.

As for `O=C(/C=C/c1cccc2c3c([nH]c12)-c1cccnc1NC(=O)C3)NCc1ccccc1`, the EC50 in data set [5] worked out at 0.45 µM. The Activity was 4.16% in data set [6], 81.8% in [1] and below 10% in data set [2].

On to `O=C1Cc2c([nH]c3ccc(/C=C/C(=O)c4ccc(Cl)cc4)cc23)-c2cccnc2N1`, for which the Activity in data set [7] was determined as 4.73%; in data set [1] it was 79.8%; in data set [2], 38.4%.

As for `O=C(/C=C/c1ccc2[nH]c3c(c2c1)CC(=O)Nc1ncccc1-3)Nc1ccccc1`, in data set [5], the EC50 was 2.5 µM. For the same molecule, the Activity is below 0% in data set [8], 68.1% in data set [1] and below 10% in data set [2].

Take `O=C1Cc2c([nH]c3ccc(/C=C/C(=O)c4ccco4)cc23)-c2cccnc2N1`: the Activity amounted to 21.9% in data set [9], 90.2% in data set [1] and 17.6% in data set [10].

On to `O=C1Cc2c([nH]c3ccc(I)cc23)-c2cccnc2N1`, for which the Activity in data set [11] turned out to be 12.3%; in data set [9], 72.1%; in data set [1] it was 96.7%.

Take `O=C(/C=C/c1cccc2c3c([nH]c12)-c1cccnc1NC(=O)C3)Nc1ccccc1`: the EC50 in [5] is 0.12 µM. The IC50 in data set [12], in [14], in data set [15], in [16], in [17] and in [18] was above 10 µM in each case. The figures for the IC50 (at CDK9/cyclin T1; in data set [19]) were above 10 µM and 0.49 µM, respectively. The Activity in data set [13] was 74.7%; in data set [1], 94.6%; in data set [2] it was below 10%.

As to `CCN(CC)C(=O)/C=C/c1cccc2c3c([nH]c12)-c1cccnc1NC(=O)C3`, the Activity in data set [9] was 81.6%; in data set [1], 102%; in data set [20], below 0%.

Take `O=C1Cc2c([nH]c3c(I)cccc23)-c2cccnc2N1`: the Activity stood at 61.3% in [9], 112% in data set [1] and 4.4% in data set [21].

Regarding `COc1ccc(C(=O)/C=C/c2cccc3c4c([nH]c23)-c2cccnc2NC(=O)C4)cc1`, the Activity is 16.5% in data set [7], 79.9% in data set [9] and 80.4% in data set [1].

As for `CCN(CC)C(=O)/C=C/c1ccc2[nH]c3c(c2c1)CC(=O)Nc1ncccc1-3`, the Activity is below 0% in [22], 22.1% in data set [9] and 91.5% in [1].

In the case of `O=C1Cc2c([nH]c3ccc(/C=C/C(=O)c4ccccc4)cc23)-c2cccnc2N1`, the Activity is 61.9% in data set [1], 7.6% in data set [23] and 54% in data set [2].

With `O=C1Cc2c([nH]c3c(/C=C/C(=O)c4ccccc4)cccc23)-c2cccnc2N1`, the 50% effective concentration (EC50) in [5] stood at 0.18 µM. The IC50 in [12], in data set [14], in data set [15], in data set [16], in data set [17] and in data set [18] was above 10 µM throughout. Also, the IC50 (on CDK9/cyclin T1; in [19]) was above 10 µM in each case. Besides, the Activity was 91.1% in [1], 28.3% in data set [23] and below 10% in data set [2].

In the case of `COc1ccc(C(=O)/C=C/c2ccc3[nH]c4c(c3c2)CC(=O)Nc2ncccc2-4)cc1`, the values for the Activity in [1], in data set [2] and in data set [3] were 77.6%, 44.5% and 20.3%, respectively.

The term EC50 denotes the concentration giving half of the maximal effect. In general, IC50 refers to the point on the concentration scale where inhibition reaches its midpoint.
